T cruzi repl = T. cruzi replication inhibition; AID 1885; T. cruzi beta-gal in NIH3T3, luminescence, 90 h; 1.4% of 300,000 active; inhibition, % (no concentration beside the values);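 active = mean inhibition across valid replicates above about 55%, limit read from the data; inconclusive = mean below that limit but half or more replicates reach it; inactive = mean below it, under half of replicates reach it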;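 note: signal also drops with host cell toxicity which is not excluded here; 0% = plate median of DMSO wells and 100% = zero luminescence signal; higher percent means less beta-gal luminescence so fewer parasites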
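Material: NIH/3T3 host cells with β-galactosidase reporter T. cruzi; Input: 5,000 host fibroblasts per well; Medium: DMEM, 2% fetal bovine serum; Compound: 50 nL DMSO compound solution per well; Schedule: 3 h host attachment, then at least 90 h co-culture; Detection: luminescent β-galactosidase signal after 60 min lysis.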
Beta cell apopt = blocks beta cell apoptosis; INS-1E cytokine-induced death, ATP luminescence, 48 h; percent of positive-control rescue, neutral wells zero; protection from apoptosis, % (concentration not given with the values); 0.8% of 300,000 active; AID 435005;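 active = Every replicate reaches about 75%, or at least half do and their mean reaches it too, limit read from the data; inconclusive = At least half of replicates reach the limit but their mean does not; inactive = Under half of replicates reach the limit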;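 note: 0% = cytokine-treated negative control wells and 100% = positive control rescue; higher means more ATP so stronger rescue from cytokine killing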
CSC inhib = cancer stem cell inhibition; cancer stem cell-like cells viability, luminescence; inhibition, % at 7.5 µM; 1.1% of 300,000 active; AID 2717; in the data active = inhibition above about 75%; inconclusive = no clear call, values can overlap the other calls; tested in HMLE shEcad cells
Calb FLC = affects C. albicans growth with fluconazole; 0.57% of 300,000 active; C. albicans CaCi-2 + fluconazole, Alamar Blue growth, 48 h; growth inhibition, % (test concentration not listed); AID 1979;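 active = growth inhibition above about 58% in most replicates, limit read from the data, passing the limit was not always enough; inconclusive = exactly half the replicates above a set limit; inactive = most replicates below a set limit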;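 note: all wells also contain fluconazole at 8 µg/ml as a sub-toxic cotreatment; 0% = median of DMSO wells and 100% = median of geldanamycin control wells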
Mdm2 MdmX PPI = disrupts the human Mdm2-MdmX interaction. O15151+Q00987. SaOS-2 split-luciferase Mdm2/MdmX complementation, luminescence. inhibition, % at 8 µM. 3% of 330,000 active;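 active = inhibition of at least 50% at 8 µM in the primary screen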
Target sequence (O15151 whole entry, looked up): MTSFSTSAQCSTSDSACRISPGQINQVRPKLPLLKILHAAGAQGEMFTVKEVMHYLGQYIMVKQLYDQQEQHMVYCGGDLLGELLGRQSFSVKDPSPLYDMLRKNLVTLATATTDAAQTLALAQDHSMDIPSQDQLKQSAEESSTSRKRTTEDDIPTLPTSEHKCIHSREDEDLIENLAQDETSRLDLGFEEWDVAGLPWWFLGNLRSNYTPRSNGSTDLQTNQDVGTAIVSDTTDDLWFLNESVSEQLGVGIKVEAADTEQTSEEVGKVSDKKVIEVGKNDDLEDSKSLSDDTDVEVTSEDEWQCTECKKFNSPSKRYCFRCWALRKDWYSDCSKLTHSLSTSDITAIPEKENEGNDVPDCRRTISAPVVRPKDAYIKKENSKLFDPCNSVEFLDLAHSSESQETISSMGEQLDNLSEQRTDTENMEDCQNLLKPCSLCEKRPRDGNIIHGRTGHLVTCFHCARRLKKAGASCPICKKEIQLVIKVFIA
Target sequence (Q00987 whole entry, looked up): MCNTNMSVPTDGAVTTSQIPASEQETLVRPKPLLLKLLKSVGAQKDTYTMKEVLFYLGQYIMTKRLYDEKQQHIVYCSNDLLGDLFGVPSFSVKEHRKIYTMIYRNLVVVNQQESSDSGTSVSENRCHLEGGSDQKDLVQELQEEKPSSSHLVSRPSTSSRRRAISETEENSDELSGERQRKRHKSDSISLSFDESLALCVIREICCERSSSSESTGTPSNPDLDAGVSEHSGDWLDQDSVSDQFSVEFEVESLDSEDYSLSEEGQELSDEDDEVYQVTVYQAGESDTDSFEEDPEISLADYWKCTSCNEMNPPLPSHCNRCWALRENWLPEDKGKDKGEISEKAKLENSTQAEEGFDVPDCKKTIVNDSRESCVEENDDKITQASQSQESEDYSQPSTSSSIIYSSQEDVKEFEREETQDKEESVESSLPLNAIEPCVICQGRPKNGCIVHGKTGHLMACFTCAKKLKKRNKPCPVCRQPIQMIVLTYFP
NALP3 yeast inh = inhibitors of NALP3 inflammasome in yeast. Yeast reconstituted NLRP3/ASC/caspase-1, beta-gal luminescence, 24 h. inhibition, % at 10 µM. 0.39% of 330,000 active;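 active = inhibition of 50% or more; inactive = inhibition below 50%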;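 note: plate controls were induced DMSO wells for no effect and uninduced yeast grown without galactose for full effect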
NALP3 confirm = confirmation of NALP3 inhibitors in yeast | yeast expressing human NALP3, luminescence | inhibition, % at 10 µM | shares compounds with NALP3 yeast inh | 81% of 1,300 active; in the data active = inhibition above about 48%
Casp1-ASC yeast = counter-screen for NALP3 inhibitors: yeast caspase-1-ASC. shares compounds with NALP3 yeast inh. yeast expressing Caspase-1-ASC, luminescence counter screen. inhibition, % at 10 µM. 66% of 1,000 active. AID 488784
NALP3 yeast rt = confirmation retest of NALP3 inhibitors in yeast; yeast expressing human NALP3, luminescence read-out; inhibition, % at 10 µM; shares compounds with NALP3 yeast inh; 53% of 1,000 active
* = called active by the depositor; u = inconclusive; x = no result shown. Compounds with a hit are over-represented: about 5.3% of the library has one in this group of screens. Cut-off read from the data, not from the text of the source, unless noted: active = inhibition above about 50%; inactive = the rest.

SMILES | T cruzi repl | Beta cell apopt | CSC inhib | Calb FLC | Mdm2 MdmX PPI | NALP3 yeast inh | NALP3 confirm | Casp1-ASC yeast | NALP3 yeast rt
CCOC(=O)CN(C)C(=O)CCc1nnc(-c2ccc(-c3ccccc3)cc2)o1 | -7.2 | -9.5 | -5.3 | -7.6 | -13.9 | 23.7 | x | x | x
O=C(Nc1scc(-c2ccc(Br)cc2)c1C(=O)O)c1ccccc1F | -7.1 | 6.1 | 24.3 | 7.7 | -5.1 | 82.2* | 90.9* | x | x
CC(=O)Nc1ccc(S(=O)(=O)Nc2cccc3cccnc23)cc1 | -1.5 | 1.8 | -11.0 | 5.3 | 17.8 | 10.3 | x | x | x
O=S(=O)(c1ccc2nc(N3CCN(c4ccccc4)CC3)ccc2c1)N1CCCCC1 | -21.6 | -6.7 | -11.4 | -6.3 | 41.8 | 9.9 | x | x | x
COc1ccc(CN2CCSc3sccc3C2=O)cc1 | -9.4 | -1.6 | -7.6 | 4.6 | 7.0 | 60.6* | 71.3* | 68.5* | 65.1*
CCOc1ccc(CCNC(=O)C2CCCN(c3nn4c(=O)cc(C)nc4s3)C2)cc1OCC (stereo not given) | 7.1 | -3.9 | 5.2 | 1.4 | 2.4 | 20.2 | x | x | x
COc1ccc(N2C3=C(CC4=C2CCCC4=O)C(=O)CCC3)cc1 | 9.8 | -11.6 | x | 15.4 | 30.7 | 7.4 | x | x | x
c1ccc(C2Nc3ccccc3C3OCCCC23)cc1 (stereo not given) | -9.5 | -2.9 | 12.9 | -5.6 | 26.2 | 62.1* | 54.0* | 42.1 | 58.0*
CNc1nc(N)c([N+](=O)[O-])c(Nc2cccc(F)c2)n1 | -9.8 | 94.2* | 11.9 | 14.8 | 36.7 | 74.6* | 86.5* | 77.8* | 56.3*
COCCn1c(SCC(=O)N2CCCC2)nc2c([nH]c3ccccc32)c1=O | -13.3 | -5.0 | -5.4 | 4.3 | 16.8 | 11.7 | x | x | x
COCc1cc(N2CCOCC2)nc(SCc2ccc(Cl)cc2)n1 | 21.1 | -4.4 | 1.0 | 24.6 | -18.2 | 57.9* | 47.1* | 68.0* | 43.4
O=c1cnn(-c2ccccc2)c(-c2ccccc2)c1 | -5.1 | 4.1 | 8.8 | 13.7 | 29.3 | 56.1* | 78.6* | 58.5* | 56.1*
CN1c2ccccc2Sc2cc(N)ccc21 | 70.9* | x | 53.0 | -6.0 | -16.9 | 64.3* | 38.8 | 73.6* | 61.1*
CCOc1ccc(N2C=Nc3ccc(OCC)cc3C2)cc1 | 23.7 | x | 13.6 | 3.1 | -23.9 | 58.6* | 60.6* | 60.0* | 51.4*
CCCCCSc1nc(O)cc(=O)[nH]1 | x | x | 3.5 | -1.9 | 5.4 | 4.8 | x | x | x
Cc1ccc(C(=O)Nc2ncc(C)s2)o1 | -23.1 | -0.5 | 8.1 | -1.7 | -96.4 | 26.7 | x | x | x
CCOC(=O)c1cccc(NC(=O)/C=C/c2ccc([N+](=O)[O-])cc2)c1 | -1.9 | -0.8 | 28.7 | 1.8 | 36.1 | 21.1 | x | x | x
O=c1cc(-c2ccc(Cl)cc2)nc(N2CCN(c3ccccc3)CC2)[nH]1 | -7.1 | -5.4 | 46.4 | 2.6 | 20.3 | 11.6 | x | x | x
Oc1ccc(N=Cc2ccc(OCc3ccccc3)cc2)cc1 | 0.5 | 9.0 | 5.7 | 23.0 | -35.3 | 50.9* | 30.7 | x | x
COCc1cc(=O)n2c(-c3ccccc3OC)n[nH]c2n1 | -22.4 | -4.5 | -0.1 | 25.2 | -59.3 | 26.0 | x | x | x
CSc1ccccc1NC(=O)NCCCl | -11.6 | 5.1 | 18.2 | 0.5 | 14.4 | 4.4 | x | x | x
CC(NC(=O)c1ccccc1F)C12CC3CC(CC(C3)C1)C2 (stereo not given) | 8.0 | 2.2 | 67.2 | -7.3 | 6.4 | 50.6* | 59.7* | 52.5* | 37.7
COc1ccc(N=C(C)C2=C(O)c3ccccc3C2=O)cc1 | 3.2 | -5.3 | -0.9 | -4.1 | -149.2 | 50.2* | 41.9 | 57.4* | 36.3
C/C=C/c1ccc(OCC(=O)NCc2ccccc2OC)c(OC)c1 | 3.5 | -12.9 | -2.7 | -0.9 | -1.5 | 50.0* | 25.1 | x | x
Cc1ccc(C)c(NC(=O)c2cnn(-c3ccccc3)c2C)c1 | 3.6 | 3.9 | -7.1 | -3.6 | -15.2 | 55.1* | 65.6* | 44.9 | 44.7
SMILES | T cruzi repl | Beta cell apopt | CSC inhib | Calb FLC | Mdm2 MdmX PPI | NALP3 yeast inh | NALP3 confirm | Casp1-ASC yeast | NALP3 yeast rt
O=C1c2ccsc2SCCN1Cc1ccc(Cl)cc1Cl | 14.8 | -7.3 | 16.2 | 32.7 | 8.3 | 65.2* | 64.7* | 76.5* | 66.0*
COc1ccc(C(=O)N/N=C/c2c[nH]c3ccccc23)cc1 | 2.0 | -2.5 | 8.7 | -9.9 | -3.7 | 17.2 | x | x | x
CN1c2ccccc2C(C)(C)C12C=Cc1cc(O)ccc1O2 (stereo not given) | 34.7 | 65.2 | 62.1 | 8.4 | 36.3 | 16.4 | x | x | x
CC(=O)Oc1ccc2oc(/C=C/N(C)C)c([N+](=O)[O-])c2c1 | 3.7 | 7.2 | -1.7 | 24.9 | 2.0 | 20.2 | x | x | x
Cc1nc(SCC(=O)NC2CCS(=O)(=O)C2)c2c(C)c(C)sc2n1 (stereo not given) | x | x | x | x | -31.0 | 3.6 | x | x | x
COc1ccccc1NC(=O)CC1C(=O)NCCN1C(=O)Nc1ccc(Cl)c(Cl)c1 (stereo not given) | -12.9 | -8.6 | 14.1 | 18.8 | 27.0 | 11.5 | x | x | x
CCOc1ccccc1C(=O)Nc1ccccc1O | -48.1 | -3.2 | 0.2 | 8.5 | -1.1 | 54.2* | 57.0* | 55.9* | 54.8*
c1ccc2[nH]c(CSc3nc4ccccc4s3)nc2c1 | -4.8 | 3.0 | 0.9 | -0.7 | 4.9 | 59.0* | 74.7* | 55.5* | 60.7*
CCCCNC(=O)Oc1c(Br)cc2sc(=O)oc2c1Br | x | -9.8 | 13.4 | x | -41.9 | 72.2* | 62.1* | x | x
O=C(COC(=O)c1ccc(Br)o1)NCC1CCCO1 (stereo not given) | -1.2 | -1.9 | -3.2 | 17.1 | 6.0 | 0.3 | x | x | x
CCCn1nnc(NC(=O)c2sc3ccccc3c2Cl)n1 | -14.2 | -2.9 | -8.0 | -6.9 | -44.8 | 50.7* | 54.5* | 45.2 | 48.5
N#Cc1nc(-c2cccs2)oc1NCCc1ccccc1 | 17.8 | 8.3 | 7.2 | 13.1 | -26.7 | 70.6* | 77.0* | 70.0* | 62.6*
O=S(=O)(c1ccc(NC(=S)N/N=C/c2ccc(O)c(O)c2)cc1)N1CCOCC1 | -13.7 | 0.6 | 0.9 | -9.5 | -3.3 | 17.2 | x | x | x
CNC(=O)C(=O)N1CCC2(CC1)OCCN2S(=O)(=O)c1ccc(C)cc1 | -6.2 | -3.0 | -0.3 | -9.0 | -6.2 | 20.3 | x | x | x
Cc1nc(-c2cccc(NC(=O)COc3ccc(Cl)cc3)c2)cs1 | -4.9 | -5.6 | 9.1 | u | 25.4 | 12.4 | x | x | x
C#CCN1C=C(C(=O)OCC)C(C)NS1(=O)=O (stereo not given) | x | x | x | x | 24.9 | x | x | x | x
CC(C)c1cc(C(=O)N/N=C/c2cccnc2)cs1 | -20.7 | 2.4 | 12.1 | -4.9 | 7.6 | 8.8 | x | x | x
c1ccc(COc2ccc(-c3sc(Nc4ccccc4)n[n+]3-c3ccccc3)cc2)cc1 | 32.3 | 64.9 | 17.9 | 4.7 | 16.5 | 5.1 | x | x | x
CCc1ccc(C(=O)NNc2cc(Cl)ccc2Cl)cc1 | x | 91.9* | 5.4 | -0.1 | 20.8 | 64.6* | 66.3* | 61.0* | 59.7*
CSc1ccc(-c2cc(=O)c3ccccc3o2)cc1 | -3.1 | 0.9 | -12.8 | 23.0 | -93.2 | 61.5* | 63.5* | 52.5* | 61.8*
Cc1sc2nc(C3CC3)nc(SCC(=O)NCc3ccco3)c2c1C | 16.5 | 4.7 | -7.9 | 0.7 | 12.2 | 51.2* | 26.2 | x | x

Source: PubChem (several laboratories)
